Consider one compound from article PMC5940653 (Leukemia, 2018).

This assay concerns STAT3/5 phosphorylation in NK-S1 cells. The assay can be described thus: Wash-out assay. Type of assay: cell-based. The note with it: NK-S1, 1.0 μM pre-treatment for 2 h. Put shortly:
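NK-S1 cells were grown in DMEM with 10% FBS and 10% equine serum, seeded at 2.5 × 10^6 per well, and exposed to 1.0 µM test compound or DMSO for 2 h. Cells were washed twice in PBS and resuspended in complete medium without inhibitor. They were harvested at washout and 0.5, 1, 2 and 4 h later. Phospho- and total STAT3/5 were immunoblotted, 15 μg protein per lane.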

Regarding `C[C@@H]1CCN(C(=O)CC#N)C[C@@H]1N(C)c1ncnc2[nH]ccc12` [Tofacitinib], the “recovery of phosphorylated STAT3/5 activity post inhibitor washout” value was “within half an hour”.
